According to publication PMC3348450 (Investigational New Drugs, 2011):
Values belong to the compound of their own block, whether it stands above or below them.

Key:
[1] = cited from earlier work
[2] = cited from earlier work; remark: listed apart in the source
[3] = Treatment-related adverse events; format: in vivo, human
In short: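 Adverse events were graded by CTCAE version 3.0 throughout both studies in 18 Japanese patients on the oral test compound, taken in the fed state. Study 1 gave 5 mg BID continuously, six patients first receiving a single 5-mg dose. Study 2 gave single 5-, 7- and 10-mg doses, then 5 mg BID. Titration was to 7 then 10 mg BID; reduction was to 3 or 2 mg BID.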

[4] = Treatment-related laboratory abnormalities, phase I Study 1 and Study 2; format: in vivo, human; settings: treatment-related laboratory abnormality; pooled; N = 18
In short: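 Laboratory abnormalities were pooled across 18 Japanese patients with solid tumours from two studies. Patients took the oral test compound in the fed state: 5 mg BID continuous dosing, preceded by single doses in some patients (5 mg; or 5, 7 and 10 mg in Study 2). Dose could be raised to 7 then 10 mg BID, or cut to 3 or 2 mg BID for toxicity.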

[5] = Plasma pharmacokinetics of axitinib; format: in vivo, human
thyroid gland = experiment: Thyroid function tests; format: in vivo, human; settings: two studies, 18 patients
In short: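 Study 1 measured TSH weekly in cycle 1, then every 2 weeks. Study 2 determined anti-TPO and antithyroglobulin antibody titres at screening, and measured TSH, free T3, free T4 and thyroglobulin weekly in cycle 1, then every 2 weeks. Study 2 also measured total cholesterol and CPK, monitored thyroid tests at every visit, and gave thyroid hormone replacement according to TSH to keep patients euthyroid.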

[6] = system: advanced malignant solid tumors; experiment: Preliminary antitumor activity; format: in vivo, human; settings: 11 of 17 evaluable patients who had a target lesion
[7] = cited from earlier work; remark: listed apart in the source
[8] = Study 2 (N = 6), four patients received thyroid hormone replacement therapy
[9] = treatment-related, pooled, N = 18

Compound: CNC(=O)c1cc(Oc2ccc(NC(=O)Nc3ccc(Cl)c(C(F)(F)F)c3)cc2)ccn1 [sorafenib]
Hypothyroidism and thyroid dysfunction, patients [1]: ~ 20%
Hemoglobin change in treated patients [2]: Elevation of hemoglobin

ALP increased, all grades [4]: 4 (22) n (%)
Blood glucose increased, all grades [4]: 5 (28) n (%)
Blood glucose increased, grade 3/4 [4]: 0 n (%)
Hematuria, all grades [4]: 7 (39) n (%)
Lipase increased, all grades [4]: 6 (33) n (%)
Lipase increased, grade 3/4 [4]: 0 n (%)
Lymphocyte count decreased, all grades [4]: 1 (6) n (%)
Lymphocyte count decreased, grade 3/4 [4]: 0 n (%)
Neutrophil count decreased, all grades [4]: 3 (17) n (%)
Neutrophil count decreased, grade 3/4 [4]: 1 (6) n (%)
Platelet count decreased, all grades [4]: 6 (33) n (%)
Platelet count decreased, grade 3/4 [4]: 0 n (%)
Proteinuria, all grades [4]: 9 (50) n (%)
TSH decreased, all grades [4]: 4 (22) n (%)
TSH increased, all grades [4]: 13 (72) n (%)
AUC ([5]; human, plasma, oral, 5 mg): 138 ng·h/mL
Tmax ([5]; human, plasma, oral, 5 mg): 4.04 h
half-life ([5]; human, plasma, oral, 10 mg): 4.8 to 5.9 h
Time after administration at which plasma concentration reached maximum (Cmax) ([5]; single dose 5, 7, 10 mg, Study 2): ~ 4 h
Dose linearity of plasma pharmacokinetics ([5]; single dosing of 5 mg, 7 mg and 10 mg): generally linear
Patients with elevation of TSH above the upper limit of normal range (thyroid gland): 89%
Compound: CNC(=O)c1ccccc1Sc1ccc2c(/C=C/c3ccccn3)n[nH]c2c1 [axitinib, Axitinib]
Grade 3/4 fatigue, patients ([3]; 18 patients): 28%
Grade 3/4 hypertension, patients ([3]; 18 patients): 33%
Grade 3/4 fatigue, patients ([3]; Study 1): 42%
Treatment-related fatigue, all grades ([3]; Study 1 (N = 12)): 10 (83) n (%)
Treatment-related fatigue, grade 3/4 ([3]; Study 1 (N = 12)): 5 (42) n (%)
Treatment-related fatigue, all grades [3, 8]: 5 (83) n (%)
Treatment-related fatigue, grade 3/4 [3, 8]: 0 n (%)
Anorexia, patients ([3]; treatment-related, 18 patients): 72%
Diarrhea, patients ([3]; treatment-related, 18 patients): 67%
Hand–foot syndrome, patients ([3]; treatment-related, 18 patients): 67%
Hypertension, patients ([3]; treatment-related, 18 patients): 61%
Fatigue, all grades ([3]; treatment-related, pooled Study 1 and Study 2, N = 18): 15 (83) n (%)
Anorexia, all grades [3, 9]: 13 (72) n (%)
Constipation, all grades [3, 9]: 7 (39) n (%)
Diarrhea, all grades [3, 9]: 12 (67) n (%)
Epistaxis, all grades [3, 9]: 5 (28) n (%)
Hand–foot syndrome, all grades [3, 9]: 12 (67) n (%)
Hand–foot syndrome, grade 3/4 [3, 9]: 1 (6) n (%)
Headache, all grades [3, 9]: 4 (22) n (%)
Hoarseness, all grades [3, 9]: 9 (50) n (%)
Hypertension, all grades [3, 9]: 11 (61) n (%)
Nausea, all grades [3, 9]: 4 (22) n (%)
Rash, all grades [3, 9]: 6 (33) n (%)
Stomatitis, all grades [3, 9]: 10 (56) n (%)
Fatigue (all grades), patients ([3]; treatment-related, two studies, 18 patients): 83%
Anemia ([3]; two phase I studies): not reported as an adverse event
AST increased, all grades [4]: 4 (22) n (%)
Evaluable patients with a reduction in tumor size [6]: 65%
Plasma exposure, fed state versus shorter fasting durations ([7]; 2 h before and 2 h after dosing, and 1 h before and 1 h after dosing): no difference in exposure
Plasma exposure, fed state versus overnight fasting state ([7]; Western healthy volunteers): lower plasma exposure
Hemoglobin change in treated patients [2]: Elevation of hemoglobin

Compound: CCN(CC)CCNC(=O)c1c(C)[nH]c(/C=C2\C(=O)Nc3ccc(F)cc32)c1C [sunitinib]
Hypothyroidism and thyroid dysfunction, patients [1]: 36–85%
Hemoglobin change in treated patients [2]: Elevation of hemoglobin
